Data set [1] deals with Cytomegalovirus Davis strain. The data set is described as follows: microbe, parasite or virus in culture. Format: cell-based. The note with it: Human betaherpesvirus 5, HEL, read-out: EC50 Cytomegalovirus Davis strain.
In data set [2] the test system is Herpes simplex virus-1 (KOS). The data set is described as follows: microbe, parasite or virus in culture. In kind it is cell-based, herpes simplex virus type 1. Particulars: Human alphaherpesvirus 1, HEL, read-out: EC50 Herpes simplex virus-1 (KOS).
In data set [3] the test system is Herpes simplex virus-2 (G). The data set is described as follows: microbe, parasite or virus in culture. Format: cell-based, herpes simplex virus type 2. Particulars: Human alphaherpesvirus 2, HEL, read-out: EC50 Herpes simplex virus-2 (G).
In data set [4] the test system is Vaccinia virus. The data set is described as follows: microbe, parasite or virus in culture. In kind it is cell-based. The note with it: Orthopoxvirus vaccinia, HEL, read-out: EC50 Vaccinia virus.
In data set [5] the test system is Vesicular stomatitis virus. The data set is described as follows: microbe, parasite or virus in culture. Format: cell-based. The note with it: Vesicular stomatitis virus, HEL, read-out: EC50 Vesicular stomatitis virus.
The subject of data set [6] is Herpes simplex virus-1TK-KOS ACV^r. The data set is described as follows: microbe, parasite or virus in culture. Particulars: Human alphaherpesvirus 1, HEL, read-out: EC50 Herpes simplex virus-1TK-KOS ACV^r. Format: cell-based, herpes simplex virus type 1.
The test system of data set [7] is Feline herpes virus. The data set is described as follows: Antiviral CPE assay, feline herpes virus in CRFK cells. Format: cell-based. The note with it: CRFK, read-out: EC50 Feline herpes virus.
Data set [8] has as its system Coxsackie virus B4. The data set is described as follows: microbe, parasite or virus in culture. Format: cell-based. The note with it: Enterovirus B, B4, HeLa, read-out: Antiviral activity EC50 Coxsackie virus B4.
Data set [9] has as its system Influenza A H1N1 subtype. The data set is described as follows: Anti-influenza virus activity, influenza A H1N1 in MDCK cells. Format: cell-based, influenza A virus A/Puerto Rico/8/34 (H1N1). The note with it: H1N1, H3N2 and influenza B; below the non-toxic concentration of 100 µM.
Data set [10] concerns Influenza B. The data set is described as follows: Anti-influenza virus activity, influenza B in MDCK cells. In kind it is cell-based, influenza B virus B/Hong Kong/5/72. The note with it: Influenza B virus, MDCK.
Data set [11] has as its system Human embryonic lung cell cultures. The data set is described as follows: Cytotoxicity. In kind it is cell-based. An outline of the steps:
(§1)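 Cell cultures incubated with varying concentrations of test compound, then examined by microscopy. MCC is the lowest concentration that causes a microscopically detectable alteration of normal cell morphology. HEL, Vero and HeLa lines were monitored regularly for mycoplasma and found free of it.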

In data set [12] the test system is Crandell-Rees feline kidney cells. The data set is described as follows: Cytotoxicity. In kind it is cell-based.
The test system of data set [13] is HeLa cell cultures. The data set is described as follows: Cytotoxicity. In kind it is cell-based. In a few lines:
as §1

In data set [14] the test system is Vero cell cultures. The data set is described as follows: Cytotoxicity. In kind it is cell-based. In a few lines: as §1
For data set [15], the system named is MDCK cells. Particulars: microscopically detectable alteration of normal cell morphology.
Data set [16] is described as follows: in vitro. Particulars: dog.
The subject of data set [17] is Para-influenza-3 virus. The data set is described as follows: organism not typed. Format: cell-based, parainfluenza-3 virus. The note with it: Vero, read-out: Antiviral activity EC50 Para-influenza-3 virus.
The subject of data set [18] is Reovirus-1. The data set is described as follows: organism not typed. The note with it: Vero, read-out: Antiviral activity EC50 Reovirus-1. Format: cell-based.
In data set [19] the test system is Sindbis virus. The data set is described as follows: microbe, parasite or virus in culture. In kind it is cell-based. Particulars: Sindbis virus, Vero, read-out: Antiviral activity EC50 Sindbis virus.
Data set [20] concerns Coxsackie virus B4. The data set is described as follows: microbe, parasite or virus in culture. The note with it: Enterovirus B, B4, Vero, read-out: Antiviral activity EC50 Coxsackie virus B4. Format: cell-based.
The subject of data set [21] is Punta Toro virus. The data set is described as follows: microbe, parasite or virus in culture. Format: cell-based. Particulars: Punta Toro virus, Vero, read-out: Antiviral activity EC50 Punta Toro virus.
Data set [22] has as its system mouse-skin papillomas induced by DMBA and TPA. The data set is described as follows: Two-stage mouse-skin carcinogenesis test. Format: in vivo. An outline of the steps: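 Specific pathogen-free female ICR mice, 6 weeks old, about 30 g, 15 per group, kept at 24 ± 2 °C. Shaved backs were initiated with DMBA (100 μg, 390 nmol) in 0.1 ml acetone. One week later, TPA (1 μg, 1.7 nmol) in acetone was applied twice weekly. Test compound (85 nmol) in 0.1 ml acetone was applied topically 1 h before each TPA. Papillomas were scored weekly for 20 weeks as % mice bearing papillomas and mean papillomas per mouse.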

The mark [23] stands for this setting: read-out: Antiviral EC50 Influenza B MTS.
Where [24] appears, read: read-out: Antiviral EC50 Influenza B Visual CPE score.

Molecules are shown by their SMILES. “Also recorded” adds a separate entry of the source. Like-named read-outs stand apart in the source and are kept apart here.

For the compound `O=C1Nc2ccccc2/C1=N/NC(=S)N/N=C1\C(=O)Nc2ccccc21` [6e, 1,3-Bis({[(3Z)-2-oxo-2,3-dihydro-1H-indol-3-ylidene]amino})thiourea], the EC50 (in general, the midpoint of the concentration-response curve) in data set [1] is over 20 µM; in data set [2] it was over 100 µM; in data set [3] it was over 100 µM; in [4] it was over 100 µM; in [5], over 100 µM; in data set [6], over 100 µM. In addition, the EC50 in data set [7] was over 100 µM; in data set [8], over 100 µM; in [10] (setting [23]), 48 ± 31 µM; in data set [10] (setting [24]) it was 39 ± 5.5 µM. Moreover, in [9], the “anti-influenza activity (in words)” value is recorded as “some activity”. In addition, the Minimum cytotoxic concentration in data set [11] was 100 µM; in [12], over 100 µM; in data set [13] it was over 100 µM; in data set [14], 100 µM. The “Cytotoxicity Minimum cytotoxic concentration” value in data set [15] is on record as over 100. Also, in data set [16], the CC50 was over 100 µM.
As to `Cc1ccc2c(c1)/C(=N/NC(=O)N/N=C1\C(=O)Nc3ccc(C)cc31)C(=O)N2` [6c, 1,3-Bis({[(3Z)-5-methyl-2-oxo-2,3-dihydro-1H-indol-3-ylidene]amino})urea], the EC50 in data set [1], in [2], in data set [3], in [4], in data set [5] and in data set [6] was over 100 µM each time. The EC50 is 55.1 µM in [7]; over 100 µM in data set [8]; over 20 µM in data set [17]; over 20 µM in data set [18]; over 20 µM in [19]; over 20 µM in data set [20]. Moreover, the EC50 in data set [21], in [10] (setting [23]) and in data set [10] (setting [24]) was over 20 µM throughout. Also, the Minimum cytotoxic concentration in [11] is over 100 µM; in [12], over 100 µM; in data set [13] it was over 100 µM; in data set [14], 100 µM. The “chemoprevention / anti-tumor promoting activity (in words)” value in data set [22] (85 nmol topical) is recorded as “highest chemoprevention activity; also recorded: stronger chemoprevention activity”. Further, the “percentage of papilloma-bearing mice” value in data set [22] (85 nmol topical before each TPA, during weeks 10–15) is 40–70%; in [22] (85 nmol topical, week 18), 90%; in data set [22] (85 nmol topical, week 20) it was 100%. This compound also gave a papillomas/mouse in data set [22] (85 nmol topical, week 20) of 5.1 papillomas/mouse. Further, the “Cytotoxicity Minimum cytotoxic concentration” value in [15] is at least 20. This compound yielded a CC50 in [16] of 46 µM.
For the compound `O=C(N/N=C1\C(=O)Nc2ccc([N+](=O)[O-])cc21)N/N=C1\C(=O)Nc2ccc([N+](=O)[O-])cc21` [6d, 1,3-Bis({[(3Z)-5-nitro-2-oxo-2,3-dihydro-1H-indol-3-ylidene]amino})urea], the EC50 in data set [1], in [2], in data set [3], in [4], in data set [5] and in data set [6] was over 100 µM throughout. For the same compound, the EC50 in data set [7], in data set [8], in data set [17], in data set [18], in [19] and in [20] was over 100 µM in each case. Moreover, the EC50 in data set [21] was over 100 µM; in data set [10] (setting [23]), 38 ± 1.3 µM; in data set [10] (setting [24]), 47 ± 2.5 µM. Moreover, the “anti-influenza activity (in words)” value in data set [9] is given as “some activity”. For the same compound, the Minimum cytotoxic concentration in data set [11] was at least 100 µM; in [12], over 100 µM; in data set [13], over 100 µM; in [14], over 100 µM. In addition, in data set [15], the “Cytotoxicity Minimum cytotoxic concentration” value is given as over 100. This compound showed a CC50 in data set [16] of over 100 µM.
